Measured values as given in ChEMBL document CHEMBL1138567, “Regioselective synthesis and antimicrobial screening of novel ketocarbazolodispiropyrrolidine derivatives” (2009).

How the values were obtained:
Assay type in all cases: functional
Conditions in all cases: read-out: IZ
Proteus vulgaris [1] = assay: Antimicrobial activity against Proteus vulgaris at 25 ug/ml after 24 hrs by agar diffusion method
Procedure, shortened: (§1)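 Agar well diffusion: petri plates (9 cm) with about 9 ml nutrient agar, seeded with the test organism. Wells cut with a cork borer and loaded with test compound at 25, 50, 75 or 100 per ml; tetracycline as control. Incubated 37 °C for 24 h; average inhibition-zone diameter around wells measured (mm).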

Proteus vulgaris [2] = assay: Antimicrobial activity against Proteus vulgaris at 50 ug/ml after 24 hrs by agar diffusion method; procedure, shortened: as §1
Proteus vulgaris [3] = assay: Antimicrobial activity against Proteus vulgaris at 75 ug/ml after 24 hrs by agar diffusion method; procedure, shortened: as §1
Proteus vulgaris [4] = assay: Antimicrobial activity against Proteus vulgaris at 100 ug/ml after 24 hrs by agar diffusion method; procedure, shortened: as §1
Proteus mirabilis [5] = assay: Antimicrobial activity against Proteus mirabilis at 25 ug/ml after 24 hrs by agar diffusion method; procedure, shortened: as §1
Proteus mirabilis [6] = assay: Antimicrobial activity against Proteus mirabilis at 50 ug/ml after 24 hrs by agar diffusion method; procedure, shortened: as §1
Proteus mirabilis [7] = assay: Antimicrobial activity against Proteus mirabilis at 75 ug/ml after 24 hrs by agar diffusion method; procedure, shortened: as §1
Proteus mirabilis [8] = assay: Antimicrobial activity against Proteus mirabilis at 100 ug/ml after 24 hrs by agar diffusion method; procedure, shortened: as §1
Staphylococcus aureus [9] = assay: Antimicrobial activity against Staphylococcus aureus at 25 ug/ml after 24 hrs by agar diffusion method; procedure, shortened: as §1
Staphylococcus aureus [10] = assay: Antimicrobial activity against Staphylococcus aureus at 50 ug/ml after 24 hrs by agar diffusion method; procedure, shortened: as §1
Staphylococcus aureus [11] = assay: Antimicrobial activity against Staphylococcus aureus at 75 ug/ml after 24 hrs by agar diffusion method; procedure, shortened: as §1
Staphylococcus aureus [12] = assay: Antimicrobial activity against Staphylococcus aureus at 100 ug/ml after 24 hrs by agar diffusion method; procedure, shortened: as §1
[13] = test system: Salmonella enterica subsp. enterica serovar Typhi str. CT18; assay: Antimicrobial activity against Salmonella typhi at 25 ug/ml after 24 hrs by agar diffusion method
Procedure, shortened: (§2)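 Agar well diffusion: about 9 ml nutrient agar in 9 cm Petri plates, seeded with the test organism. Wells cut with a cork borer and loaded with test compound at 25–100 per ml; tetracycline as control. Plates incubated 24 h at 37 °C. Read-out is the average diameter of the inhibition zone around each well, in mm.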

[14] = test system: Salmonella enterica subsp. enterica serovar Typhi str. CT18; assay: Antimicrobial activity against Salmonella typhi at 50 ug/ml after 24 hrs by agar diffusion method; procedure, shortened: as §2
[15] = test system: Salmonella enterica subsp. enterica serovar Typhi str. CT18; assay: Antimicrobial activity against Salmonella typhi at 75 ug/ml after 24 hrs by agar diffusion method; procedure, shortened: as §2
[16] = test system: Salmonella enterica subsp. enterica serovar Typhi str. CT18; assay: Antimicrobial activity against Salmonella typhi at 100 ug/ml after 24 hrs by agar diffusion method; procedure, shortened: as §2

Row | SMILES | zone of inhibition at 25 µg/mL (Proteus vulgaris [1]) [mm] | zone of inhibition at 50 µg/mL (Proteus vulgaris [2]) [mm] | zone of inhibition at 75 µg/mL (Proteus vulgaris [3]) [mm] | zone of inhibition at 100 µg/mL (Proteus vulgaris [4]) [mm] | zone of inhibition at 25 µg/mL (Proteus mirabilis [5]) [mm] | zone of inhibition at 50 µg/mL (Proteus mirabilis [6]) [mm] | zone of inhibition at 75 µg/mL (Proteus mirabilis [7]) [mm] | zone of inhibition at 100 µg/mL (Proteus mirabilis [8]) [mm] | zone of inhibition at 25 µg/mL (Staphylococcus aureus [9]) [mm] | zone of inhibition at 50 µg/mL (Staphylococcus aureus [10]) [mm] | zone of inhibition at 75 µg/mL (Staphylococcus aureus [11]) [mm] | zone of inhibition at 100 µg/mL (Staphylococcus aureus [12]) [mm] | zone of inhibition at 25 µg/mL [13] [mm] | zone of inhibition at 50 µg/mL [14] [mm] | zone of inhibition at 75 µg/mL [15] [mm] | zone of inhibition at 100 µg/mL [16] [mm]
1 | COc1ccc([C@@H]2CN(C)[C@@]3(C(=O)Nc4ccccc43)[C@]23CCc2c([nH]c4ccccc24)C3=O)cc1 | 11 | 13 | 18 | 20 | 9 | 13 | 16 | 21 | 12 | 14 | 17 | 20 | 12 | 14 | 18 | 21
2 | CN1C[C@@H](c2ccc([N+](=O)[O-])cc2)[C@@]2(CCc3c([nH]c4ccccc34)C2=O)[C@]12C(=O)c1cccc3cccc2c13 | 13 | 22 | 27 | > 40 | 9 | 13 | 17 | 21 | 9 | 16 | 21 | 31 | 11 | 14 | 18 | 25
3 | Cc1ccc([C@@H]2CN(C)[C@@]3(C(=O)Nc4ccccc43)[C@]23CCc2c([nH]c4ccccc24)C3=O)cc1 | 12 | 16 | 18 | 21 | 11 | 14 | 16 | 18 | 9 | 13 | 16 | 20 | 9 | 12 | 14 | 16
4 | CN1C[C@@H](c2ccccc2)[C@@]2(CCc3c([nH]c4ccccc34)C2=O)[C@]12C(=O)Nc1ccccc12 | 12 | 16 | 20 | 26 | 9 | 12 | 14 | 16 | 11 | 13 | 16 | 18 | 9 | 11 | 13 | 18
5 | CN1C[C@@H](c2ccc(Cl)cc2)[C@@]2(CCc3c([nH]c4ccccc34)C2=O)[C@]12C(=O)Nc1ccccc12 | 9 | 18 | 24 | 26 | 13 | 15 | 18 | 22 | 9 | 14 | 18 | 21 | 11 | 15 | 17 | 18
6 | CN(C)[C@@H]1C(O)=C(C(N)=O)C(=O)[C@@]2(O)C(O)=C3C(=O)c4c(O)cccc4[C@@](C)(O)[C@H]3C[C@@H]12 [TETRACYCLINE] | 18 | 24 | 28 | > 40 | 18 | 24 | 28 | > 40 | 22 | 24 | 28 | > 40 | 18 | 22 | 28 | > 40
